Data set [1] relates to Mus musculus. Description: In vivo binding affinity to GlyT1 in ddY mouse brain cortex at 33.3 kBq, iv after 60 mins in presence of SSR504734 2 mg/kg, iv administered 15 mins prior to compound administration relative to control. Conditions: tested as the 125I-labelled form. Format: functional, organism-based. Set-up: dose 2 mg/kg. In a few lines:
(§1)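 Blocking study in male ddY mice (6 weeks, 30–35 g). The blocker (2 mg/kg in 30% DMSO/saline) was injected i.v. 15 min before about 33.3 kBq [125I]tracer i.v.; mice were killed at 30 or 60 min. Brains were divided into cortex, corpus callosum, hippocampus, thalamus, midbrain, medulla and cerebellum, weighed and gamma-counted as % dose/g. Values are mean ± SD, n = 5–6, compared to control by Kruskal–Wallis with Dunn's post-test.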

Data set [2] relates to Mus musculus. Description: In vivo binding affinity to GlyT1 in ddY mouse brain striatum at 33.3 kBq, iv after 60 mins in presence of nonradioactive compound 2 mg/kg, iv administered 15 mins prior to compound administration relative to control. Type of data set: functional, organism-based. Set-up: dose 2 mg/kg. Conditions: tested as the 125I-labelled form.
In data set [3] the target is T1, Sodium- and chloride-dependent glycine transporter 1 (Rattus norvegicus) (UniProt P28572).
T1 sequence (whole entry): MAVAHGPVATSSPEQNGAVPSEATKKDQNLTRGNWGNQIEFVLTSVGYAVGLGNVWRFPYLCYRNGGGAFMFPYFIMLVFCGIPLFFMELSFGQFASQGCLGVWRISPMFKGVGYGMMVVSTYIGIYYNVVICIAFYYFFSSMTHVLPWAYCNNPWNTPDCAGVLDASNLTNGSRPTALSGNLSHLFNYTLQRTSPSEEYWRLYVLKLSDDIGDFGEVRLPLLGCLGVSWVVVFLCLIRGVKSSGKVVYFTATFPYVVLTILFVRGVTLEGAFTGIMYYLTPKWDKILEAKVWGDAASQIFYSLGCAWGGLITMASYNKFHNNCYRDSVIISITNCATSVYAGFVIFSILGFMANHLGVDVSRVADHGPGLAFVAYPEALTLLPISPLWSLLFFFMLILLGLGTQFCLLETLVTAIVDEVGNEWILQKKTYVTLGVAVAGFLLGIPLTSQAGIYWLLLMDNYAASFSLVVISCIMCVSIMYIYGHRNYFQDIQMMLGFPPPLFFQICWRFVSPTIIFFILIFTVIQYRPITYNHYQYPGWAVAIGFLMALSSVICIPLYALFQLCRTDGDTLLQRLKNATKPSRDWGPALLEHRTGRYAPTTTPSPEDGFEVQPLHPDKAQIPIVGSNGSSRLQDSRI
Description: Binding affinity to GlyT1 in rat brain cerebral cortex at 0.03 to 0.04 nM preincubated for 20 mins in binding buffer before compound addition measured after 30 mins by autoradiography in presence of 0.01 mM GlyT1 inhibitor HPCP relative to control. Conditions: tested as the 125I-labelled form. Format: tissue-based. The method in brief: (§2)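 Rat brain sagittal sections (20 µm) preincubated 20 min at 25 °C in Tris-HCl buffer pH 7.5 (NaCl, KCl, MgCl2, CaCl2), then 30 min at 25 °C with [125I] tracer (100 kBq, 0.03–0.04 nM) plus competitor (10 µM; glycine 1 or 10 mM). Cold washes, imaging plate 3 days, ROI PSL minus background per mm². % control from ≥triplicate slices, three rats.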

The test system of data set [4] is Mus musculus. Description: In vivo binding affinity to GlyT1 in ddY mouse brain cerebellum at 33.3 kBq, iv after 30 mins in presence of SSR504734 2 mg/kg, iv administered 15 mins prior to compound administration relative to control. Conditions: tested as the 125I-labelled form. Set-up: dose 2 mg/kg. Format: functional, organism-based. The method in brief:
as §1

In data set [5] the target is T1, Sodium- and chloride-dependent glycine transporter 1 (Rattus norvegicus). Kind of data set: Binding affinity to GlyT1 in rat brain cerebellum at 0.03 to 0.04 nM preincubated for 20 mins in binding buffer before compound addition measured after 30 mins by autoradiography in presence of 0.01 mM GlyT2 inhibitor ORG25543 relative to control. Type of data set: tissue-based. Conditions: tested as the 125I-labelled form. The method in brief:
as §2

The target is the same in data set [6]. Kind of data set: Binding affinity to GlyT1 in rat brain medullary region at 0.03 to 0.04 nM preincubated for 20 mins in binding buffer before compound addition measured after 30 mins by autoradiography in presence of 0.01 mM GlyT1 inhibitor SSR504734 relative to control. Type of data set: tissue-based. Conditions: tested as the 125I-labelled form. The method in brief:
as §2

For data set [7] the target is unchanged. Kind of data set: Binding affinity to GlyT1 in rat brain cerebellum at 0.03 to 0.04 nM preincubated for 20 mins in binding buffer before compound addition measured after 30 mins by autoradiography in presence of 1 mM GlyT1 substrate glycine relative to control. Format: tissue-based. Conditions: tested as the 125I-labelled form. The method in brief:
as §2

The test system of data set [8] is Mus musculus. Description: In vivo binding affinity to GlyT1 in ddY mouse brain midbrain at 33.3 kBq, iv after 60 mins in presence of SSR504734 2 mg/kg, iv administered 15 mins prior to compound administration relative to control. Format: functional, organism-based. Set-up: dose 2 mg/kg. Conditions: tested as the 125I-labelled form.
The target of data set [9] is T1, Sodium- and chloride-dependent glycine transporter 1 (Rattus norvegicus). Kind of data set: Binding affinity to GlyT1 in rat brain hippocampus at 0.03 to 0.04 nM preincubated for 20 mins in binding buffer before compound addition measured after 30 mins by autoradiography in presence of 0.01 mM GlyT1 inhibitor ALX5407 relative to control. Format: tissue-based. Conditions: tested as the 125I-labelled form. The method in brief:
as §2

Data set [10] relates to Mus musculus. Description: In vivo binding affinity to GlyT1 in ddY mouse brain striatum at 33.3 kBq, iv after 60 mins in presence of N-Me-SSR504734 2 mg/kg, iv administered 15 mins prior to compound administration relative to control. Type of data set: functional, organism-based. Set-up: dose 2 mg/kg. Conditions: tested as the 125I-labelled form.
Data set [11] addresses T1, Sodium- and chloride-dependent glycine transporter 1 (Rattus norvegicus). Description: Binding affinity to GlyT1 in rat brain medullary region at 0.03 to 0.04 nM preincubated for 20 mins in binding buffer before compound addition measured after 30 mins by autoradiography in presence of GlyT1 inhibitor N-Me-SSR504734 relative to control. Format: tissue-based. Conditions: tested as the 125I-labelled form. In a few lines: as §2

Data set [12] relates to Lung. Kind of data set: Drug uptake in ddY mouse lung at 11.1 kBq, iv after 0.5 min by gamma counting. Format: ADME, organism-based. Conditions: in vivo. In a few lines:
(§3)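 Male ddY mice (6 weeks, 30–35 g) were given about 11.1 kBq of [125I]tracer in 0.1 mL i.v. via the tail vein. At each time point the animals were killed and organs dissected, weighed and gamma-counted. Uptake is expressed as % injected dose per gram of tissue, mean ± SD, n = 5–6.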

In the next data set the test system is Nucleic Acid. Kind of data set: Ratio of drug level in brain to blood in ddY mouse at 11.1 kBq, iv after 0.5 min by gamma counting. Format: ADME, organism-based.
In data set [13] the test system is Mus musculus. Kind of data set: In vivo binding affinity to GlyT1 in ddY mouse brain midbrain at 33.3 kBq, iv after 60 mins in presence of N-Me-SSR504734 2 mg/kg, iv administered 15 mins prior to compound administration relative to control. Format: functional.
The subject of a further data set is Pancreas. Description: Drug uptake in ddY mouse pancreas at 11.1 kBq, iv after 5 min by gamma counting. Format: ADME, organism-based. Conditions: in vivo. The method in brief: as §3
For a further data set, the system named is Blood. Description: Drug uptake in ddY mouse blood at 11.1 kBq, iv after 180 min by gamma counting. Format: ADME, organism-based. Conditions: in vivo, 3 h. In a few lines: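 Male ddY mice (6 weeks, 30–35 g) received about 11.1 kBq [125I]tracer in 0.1 mL i.v. via tail vein. Killed at set times, organs dissected and weighed, radioactivity gamma counted. Reported as % injected dose/g tissue, mean ± SD, n = 5–6.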

A further data set has as its system Liver. Kind of data set: Drug uptake in ddY mouse liver at 11.1 kBq, iv after 0.5 min by gamma counting. Format: ADME, organism-based. Conditions: in vivo. In a few lines:
as §3

For data set [14], the system named is Lung. Kind of data set: Drug uptake in ddY mouse lung at 11.1 kBq, iv after 15 min by gamma counting. Type of data set: ADME, organism-based. Conditions: in vivo. In a few lines: as §3

Consider two molecules from ChEMBL document CHEMBL1938298, “Synthesis and characterization of [¹²⁵I]2-iodo N-[(S)-{(S)-1-methylpiperidin-2-yl}(phenyl)methyl]3-trifluoromethyl-benzamide as novel imaging probe for glycine transporter 1” (Bioorg Med Chem, 2011).

Calls of active or inactive are those of the source. The calls are words filed in the database; no cut-off is given here.

On to `CN1CCCC[C@H]1[C@@H](NC(=O)c1cccc(C(F)(F)F)c1I)c1ccccc1`, for which the result with Mus musculus [1], with Mus musculus [4] and with Mus musculus [8] was inactive. The result with Mus musculus [2] and in the data set on Mus musculus [10] was Active. The Activity turned out to be 31% in data set [3]; 124% in [5]; 31.7% in [6]; 97.4% in data set [7]; 63.2% in data set [9]; 20.6% in data set [11].
For `CN1CCCC[C@H]1[C@@H](NC(=O)c1cccc(C(F)(F)F)c1[125I])c1ccccc1`, the Drug uptake with Lung [12] amounted to 17.19 % ID/g; in the data set on Pancreas, 6.4 % ID/g; with Blood, 0.85 % ID/g; in the data set on Liver, 1.82 % ID/g; with Lung [14] it was 15.24 % ID/g. Moreover, the Ratio with Nucleic Acid turned out to be 0.38. Besides, the Activity in the data set with Mus musculus [13] is recorded as 48%.
